Calls of active or inactive are those of the source. The calls are words filed in the database; no cut-off is given here.
Columns and labels:
Plutella xylostella [1] = assay: Induction of response in unmated male Plutella xylostella (diamondback moth) assessed as landing moth level at 10 uL in presence of synthetic pheromone measured after 10 min by wind tunnel bioassays (Rvb hexane = 0%); assay type: functional
Method in brief: (§1)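 Wind tunnel 240 × 30 × 30 cm. Moths acclimatized in the room ≥3 h beforehand. Filter-paper dispenser (4 × 2 cm) hung 15 cm high, loaded with 10 µL of GLV, synthetic pheromone (Z11-16:Ald/Z11-16:Ac/Z11-16:OH 1:1:0.01), a 1:1 mix, or hexane. Two moths released per replicate and watched 10 min; 20 replicates (40 insects) per treatment. Hexane control run twice daily; one treatment per day, tunnel washed between treatments.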

Plutella xylostella [2] = assay: Induction of response in unmated male Plutella xylostella (diamondback moth) assessed as flying moth level at 10 uL in presence of synthetic pheromone measured after 10 min by wind tunnel bioassays (Rvb hexane = 5%); assay type: functional; method in brief: as §1
Plutella xylostella [3] = assay: Induction of response in mated female Plutella xylostella (diamondback moth) assessed as landing moth level at 10 uL measured after 10 min by wind tunnel bioassays (Rvb hexane = 0%); assay type: functional; method in brief: as §1
Plutella xylostella [4] = assay: Induction of response in mated female Plutella xylostella (diamondback moth) assessed as flying moth level at 10 uL measured after 10 min by wind tunnel bioassays (Rvb hexane = 5%); assay type: functional; method in brief: as §1
Plutella xylostella [5] = assay: Induction of response in unmated female Plutella xylostella (diamondback moth) assessed as landing moth level at 10 uL measured after 10 min by wind tunnel bioassays (Rvb hexane = 0%); assay type: functional; method in brief: as §1
Plutella xylostella [6] = assay: Induction of response in unmated female Plutella xylostella (diamondback moth) assessed as flying moth level at 10 uL measured after 10 min by wind tunnel bioassays (Rvb hexane = 5%); assay type: functional; method in brief: as §1
Plutella xylostella [7] = assay: Induction of response in mated male Plutella xylostella (diamondback moth) assessed as landing moth level at 10 uL measured after 10 min by wind tunnel bioassays (Rvb hexane = 0%); assay type: functional; method in brief: as §1
Plutella xylostella [8] = assay: Induction of response in mated male Plutella xylostella (diamondback moth) assessed as flying moth level at 10 uL measured after 10 min by wind tunnel bioassays (Rvb hexane = 0%); assay type: functional; method in brief: as §1
Plutella xylostella [9] = assay: Induction of response in unmated male Plutella xylostella (diamondback moth) assessed as landing moth level at 10 uL measured after 10 min by wind tunnel bioassays (Rvb hexane = 0%); assay type: functional; method in brief: as §1
Plutella xylostella [10] = assay: Induction of response in unmated male Plutella xylostella (diamondback moth) assessed as flying moth level at 10 uL measured after 10 min by wind tunnel bioassays (Rvb hexane = 5%); assay type: functional; method in brief: as §1
Plutella xylostella [11] = assay: Induction of response in mated female Plutella xylostella (diamondback moth) assessed as landing moth level at 10 uL in presence of synthetic pheromone measured after 10 min by wind tunnel bioassays (Rvb hexane = 0%); assay type: functional; method in brief: as §1
Plutella xylostella [12] = assay: Induction of response in mated female Plutella xylostella (diamondback moth) assessed as flying moth level at 10 uL in presence of synthetic pheromone measured after 10 min by wind tunnel bioassays (Rvb hexane = 5%); assay type: functional; method in brief: as §1
Plutella xylostella [13] = assay: Induction of response in unmated female Plutella xylostella (diamondback moth) assessed as landing moth level at 10 uL in presence of synthetic pheromone measured after 10 min by wind tunnel bioassays (Rvb hexane = 0%); assay type: functional; method in brief: as §1
Plutella xylostella [14] = assay: Induction of response in unmated female Plutella xylostella (diamondback moth) assessed as flying moth level at 10 uL in presence of synthetic pheromone measured after 10 min by wind tunnel bioassays (Rvb hexane = 5%); assay type: functional; method in brief: as §1
Plutella xylostella [15] = assay: Induction of response in mated male Plutella xylostella (diamondback moth) assessed as landing moth level at 10 uL in presence of synthetic pheromone measured after 10 min by wind tunnel bioassays (Rvb hexane = 0%); assay type: functional; method in brief: as §1
Plutella xylostella [16] = assay: Induction of response in mated male Plutella xylostella (diamondback moth) assessed as flying moth level at 10 uL in presence of synthetic pheromone measured after 10 min by wind tunnel bioassays (Rvb hexane = 0%); assay type: functional; method in brief: as §1
Plutella xylostella [17] = assay: Potentiation of synthetic pheromone attractant activity in female Plutella xylostella (diamondback moth) in cabbage field assessed as female moth attraction level using sticky traps baited with compound and synthetic pheromone at 1:1 ratio by field trapping method relative to synthetic pheromone alone; assay type: functional
Plutella xylostella [18] = assay: Potentiation of synthetic pheromone attractant activity in female Plutella xylostella (diamondback moth) in cabbage field assessed as female moth attraction level using sticky traps baited with compound and synthetic pheromone at 1:1 ratio by field trapping method relative to compound alone; assay type: functional
Plutella xylostella [19] = assay: Attractant activity in male Plutella xylostella (diamondback moth) in cabbage field assessed as moth capture level using sticky traps baited with compound by field trapping method; assay type: functional, organism-based
Plutella xylostella [20] = assay: Potentiation of synthetic pheromone attractant activity in male Plutella xylostella (diamondback moth) in cabbage field assessed as moth capture level using sticky traps baited with compound and synthetic pheromone at 1:1 ratio by field trapping method relative to synthetic pheromone alone; assay type: functional

Structure (SMILES) | Activity (Plutella xylostella [1]) | Activity (Plutella xylostella [2]) | Activity (Plutella xylostella [3]) | Activity (Plutella xylostella [4]) | Activity (Plutella xylostella [5]) | Activity (Plutella xylostella [6]) | Activity (Plutella xylostella [7]) | Activity (Plutella xylostella [8]) | Activity (Plutella xylostella [9]) | Activity (Plutella xylostella [10]) | Activity (Plutella xylostella [11]) | Activity (Plutella xylostella [12]) | Activity (Plutella xylostella [13]) | Activity (Plutella xylostella [14]) | Activity (Plutella xylostella [15]) | Activity (Plutella xylostella [16]) | fold change (FC) (Plutella xylostella [17]) | fold change (FC) (Plutella xylostella [18]) | Activity (Plutella xylostella [19]) | Activity (Plutella xylostella [20])
CCC/C=C/C=O | 85% | 90% | 50% | 55% | 15% | 20% | 15% | 20% | 20% | 30% | 50% | 50% | 20% | 25% | 25% | 25% | – | – | – | –
C=CC(O)CCC (stereo unspecified) | 60% | 65% | 20% | 10% | 5% | 0% | 5% | 0% | 10% | 20% | 20% | 35% | 5% | 0% | 10% | 5% | – | – | – | –
CCCCCCO [1-HEXANOL] | 70% | 75% | 20% | 15% | 5% | 5% | 5% | 0% | 5% | 15% | 25% | 25% | 5% | 5% | 10% | 5% | – | – | – | –
CC/C=C\CCOC(C)=O [(Z)-hex-3-en-1-yl acetate] | 95% | 100% | 55% | 60% | 25% | 20% | 20% | 30% | 25% | 40% | 60% | 65% | 30% | 25% | 35% | 35% | 6 | 3 | inactive | 20%
CC/C=C\CCO [CIS-3-HEXENOL] | 80% | 85% | 40% | 40% | 15% | 10% | 10% | 0% | 15% | 25% | 45% | 40% | 20% | 10% | 20% | 15% | – | – | – | –
CCCCCC=O [HEXANAL] | 75% | 80% | 25% | 30% | 5% | 5% | 10% | 5% | 10% | 10% | 25% | 35% | 10% | 10% | 10% | 5% | – | – | – | –
CCCCCCOC(C)=O [HEXYL ACETATE] | 55% | 60% | 10% | 5% | 0% | 5% | 5% | 0% | 5% | 10% | 15% | 20% | 0% | 5% | 5% | 0% | – | – | – | –
